The source of these data is ChEMBL document CHEMBL1949516, “Synthesis and antimycobacterial evaluation of N-substituted 3-aminopyrazine-2,5-dicarbonitriles” (Bioorg Med Chem Lett, 2012).

Values after ≈ are worked out from the molar mass of the structure shown. Bounds are passed on as bounds.

One series has as its system Mycobacterium kansasii. As to the kind of experiment: Antimycobacterial activity against Mycobacterium kansasii CNCTC My 235/80 after 6 days by microdilution panel method. In kind it is functional. Conditions: CNCTC My 235/80, 144 h. The method, boiled down: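 Microdilution panel; compounds dissolved in DMSO and diluted with Šula's semisynthetic medium. Cultures grown in Šula's semisynthetic medium, pH 5.5, 37 °C. After 6 days of incubation, MIC (µg/mL) read visually. MICs also converted to molar units (µmol/L). PZA run as standard.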

Series [1] relates to Mycobacterium tuberculosis. As to the kind of experiment: Antimycobacterial activity against Mycobacterium tuberculosis H37Rv CNCTC My 331/88 after 14 days by microdilution panel method. In kind it is functional. To be noted: H37Rv CNCTC My 331/88, 336 h. The method, boiled down:
(§1)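 Compounds dissolved in DMSO, diluted in Šula's semisynthetic medium in microdilution panels. Cultures grown in Šula's medium, pH 5.5, 37 °C. After 14 days incubation, activity read visually as MIC (µg/mL), also converted to µmol/L. Pyrazinamide run as standard.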

Series [2] is described as follows: Aqueous solubility of the compound. To be noted: buffer. In kind it is physicochemical.
The subject of series [3] is Mycobacterium avium. The series can be described thus: Antimycobacterial activity against Mycobacterium avium CNCTC My 152/73 after 14 days by microdilution panel method. In kind it is functional. To be noted: CNCTC My 152/73, 336 h. A digest of the protocol:
as §1
(In general: In broth dilution the organism is exposed to a series of concentrations in liquid medium.)

Series [4] is described as follows: Partition coefficient, log k of the compound. In kind it is physicochemical. To be noted: octanol/water. A digest of the protocol: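 Capacity factor k measured by isocratic RP-HPLC on an end-capped non-polar C18 column, with methanol as organic modifier in the mobile phase. Value given as log k and used as a lipophilicity index converted to the logP scale.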

Series [5] concerns Mycobacterium avium. As to the kind of experiment: Antimycobacterial activity against Mycobacterium avium CNCTC My 80/72 after 14 days by microdilution panel method. To be noted: CNCTC My 80/72, 336 h. In kind it is functional. The method, boiled down: as §1

For orientation: MIC means the lowest concentration found to suppress growth. Read a high MIC as a need for much substance.

Consider `N#Cc1cnc(C#N)c(NC2CCCCCC2)n1`, for which the MIC (in the series on Mycobacterium kansasii; in series [1]; in the series on Mycobacterium avium [3]; in the series with Mycobacterium avium [5]) was more than 200 µg/mL in each case. In addition, the solubility result in series [2] was “Insoluble”. For the same compound, the “log K” value in series [4] is 0.8789.
For `CCCCCCCNc1nc(C#N)cnc1C#N`, the minimum inhibitory concentration (MIC) was more than 200 µg/mL with Mycobacterium kansasii, 12.5 µg/mL (≈ 51.4 µM) in series [1], more than 200 µg/mL in the series on Mycobacterium avium [3] and more than 200 µg/mL in the series with Mycobacterium avium [5]. In addition, in series [4], the “log K” value came to 1.0243.
`CCCCCCCCNc1nc(C#N)cnc1C#N`: the MIC with Mycobacterium kansasii is 100 µg/mL (≈ 389 µM); in series [1], 25 µg/mL (≈ 97.1 µM); in the series with Mycobacterium avium [3], more than 200 µg/mL; in the series on Mycobacterium avium [5] it was more than 200 µg/mL. The “log K” value in series [4] was 1.1953.
Turning to `N#Cc1cnc(C#N)c(N2CCOCC2)n1`, the MIC with Mycobacterium kansasii was 200 µg/mL (≈ 929 µM); in series [1], 200 µg/mL (≈ 929 µM); in the series with Mycobacterium avium [3], more than 200 µg/mL; in the series with Mycobacterium avium [5] it was more than 200 µg/mL. In addition, the “log K” value in series [4] is on record as 0.583.
Take `N#Cc1cnc(C#N)c(NC2CCCC2)n1`: the MIC (against Mycobacterium kansasii; in series [1]; in the series with Mycobacterium avium [3]; in the series with Mycobacterium avium [5]) was more than 200 µg/mL in each case. Moreover, the solubility entry in series [2] is on record as “Insoluble”. Further, the “log K” value in series [4] amounted to 0.7273.
For the compound `CN1CCN(c2nc(C#N)cnc2C#N)CC1`, the MIC (against Mycobacterium kansasii; in series [1]; with Mycobacterium avium [3]; against Mycobacterium avium [5]) was more than 200 µg/mL each time. In addition, in series [4], the “log K” value was 0.5946.
Take `CCCCCNc1nc(C#N)cnc1C#N`: the MIC against Mycobacterium kansasii is 100 µg/mL (≈ 465 µM); in series [1], 50 µg/mL (≈ 232 µM); against Mycobacterium avium [3], 100 µg/mL (≈ 465 µM); against Mycobacterium avium [5] it was 100 µg/mL (≈ 465 µM). Besides, the “log K” value in series [4] came to 0.7901.
For the compound `N#Cc1cnc(C#N)c(Cl)n1`, the minimal inhibitory concentration (MIC) in the series on Mycobacterium kansasii is more than 200 µg/mL; in series [1] it was 25 µg/mL (≈ 152 µM); against Mycobacterium avium [3], 100 µg/mL (≈ 608 µM); against Mycobacterium avium [5], 100 µg/mL (≈ 608 µM). The “log K” value in series [4] turned out to be 0.5792.
Take `CCCCNc1nc(C#N)cnc1C#N`: the minimum inhibitory concentration (MIC) (with Mycobacterium kansasii; in series [1]; against Mycobacterium avium [3]; against Mycobacterium avium [5]) was 100 µg/mL (≈ 497 µM) in each case. For the same compound, the “log K” value in series [4] is given as 0.7088.
On to `CCCNc1nc(C#N)cnc1C#N`, for which the MIC (against Mycobacterium kansasii; in series [1]; in the series with Mycobacterium avium [3]; against Mycobacterium avium [5]) was 200 µg/mL (≈ 1070 µM) in each case. Moreover, the “log K” value in series [4] is recorded as 0.6497.
With `NC(=O)c1cnccn1` [PYRAZINAMIDE], the minimum inhibitory concentration (MIC) was more than 200 µg/mL in the series with Mycobacterium kansasii, 12.5 µg/mL (≈ 102 µM) in series [1], more than 200 µg/mL against Mycobacterium avium [3] and more than 200 µg/mL against Mycobacterium avium [5]. For the same compound, the “log K” value in series [4] came to 0.0514.
Consider `N#Cc1cnc(C#N)c(NC2CCCCC2)n1`, for which the minimal inhibitory concentration (MIC) (in the series on Mycobacterium kansasii; in series [1]; against Mycobacterium avium [3]; in the series on Mycobacterium avium [5]) was more than 200 µg/mL throughout. Moreover, in series [2], the solubility entry is reported as “Insoluble”. Also, the “log K” value in series [4] is 0.7896.
On to `CCN(CC)c1nc(C#N)cnc1C#N`, for which the MIC against Mycobacterium kansasii is 100 µg/mL (≈ 497 µM); in series [1] it was 100 µg/mL (≈ 497 µM); against Mycobacterium avium [3] it was more than 200 µg/mL; in the series on Mycobacterium avium [5] it was more than 200 µg/mL. For the same compound, the “log K” value in series [4] is listed as 0.6685.
As for `CCNc1nc(C#N)cnc1C#N`, the MIC is 200 µg/mL (≈ 1150 µM) with Mycobacterium kansasii, 100 µg/mL (≈ 577 µM) in series [1], more than 200 µg/mL against Mycobacterium avium [3] and more than 200 µg/mL with Mycobacterium avium [5]. Further, the “log K” value in series [4] is 0.6146.
Turning to `CCCCCCNc1nc(C#N)cnc1C#N`, the MIC in the series with Mycobacterium kansasii is 50 µg/mL (≈ 218 µM); in series [1], 25 µg/mL (≈ 109 µM); with Mycobacterium avium [3], 100 µg/mL (≈ 436 µM); with Mycobacterium avium [5] it was 100 µg/mL (≈ 436 µM). Besides, the “log K” value in series [4] is on record as 0.9133.
As for `CNc1nc(C#N)cnc1C#N`, the minimal inhibitory concentration (MIC) against Mycobacterium kansasii is 100 µg/mL (≈ 628 µM); in series [1], 100 µg/mL (≈ 628 µM); against Mycobacterium avium [3] it was more than 200 µg/mL; in the series with Mycobacterium avium [5] it was more than 200 µg/mL. For the same compound, the “log K” value in series [4] stood at 0.5859.
